According to ChEMBL document CHEMBL2163192, “N,N-Dimethyl-[9-(arylsulfonyl)-2,3,4,9-tetrahydro-1H-carbazol-3-yl]amines as novel, potent and selective 5-HT₆ receptor antagonists” (Bioorg Med Chem Lett, 2012):
Blank lines part the entries; values can stand above or below the compound they belong to. The source made the active and inactive calls. No cut-off for these calls is given here.

Assays:
[1] = target: T1, 5-hydroxytryptamine receptor 6 (Homo sapiens, UniProt P50406); test: Displacement of [3H]LSD from human cloned 5-HT6 receptor expressed in HeLa cells after 1 hr by scintillation counter; type: cell-based
[2] = Volume of distribution in Wistar rat at 10 mg/kg, iv; type: ADME, organism-based; parameters: dose 10 mg/kg, route intravenous; conditions: in vivo
In short: (§1)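 Fasted male Wistar rats, n=3, single 10 mg/kg intravenous dose in water for injection (2 mL/kg); plasma concentration–time profile used for Cmax, AUC, half-life, Vd and clearance.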

[3] = target: 5-hydroxytryptamine receptor 2A (Homo sapiens) (UniProt P28223); test: Inhibition of 5-HT2A receptor at 1 uM
In short: (§2)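 In-house selectivity panel of related receptors and transporters; each compound tested at 1 μM and 10 μM; percent inhibition determined in duplicate and the mean of the two reported.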

[4] = target: CYP2D6 (Homo sapiens, UniProt P10635); test: Inhibition of human CYP2D6 at 3 uM; type: ADME
In short: (§3)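 Isoform-selective inhibition assays using heterologously expressed human CYP enzymes; compounds tested at 3 μM; percent inhibition reported.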

[5] = target: 5-hydroxytryptamine receptor 2A (Homo sapiens) (UniProt P28223); test: Inhibition of 5-HT2A receptor at 10 uM; in short: as §2
[6] = target: T2, 5-hydroxytryptamine receptor 1A (Homo sapiens) (UniProt P08908); test: Inhibition of 5-HT1A receptor at 10 uM; in short: as §2
T2 sequence (whole entry): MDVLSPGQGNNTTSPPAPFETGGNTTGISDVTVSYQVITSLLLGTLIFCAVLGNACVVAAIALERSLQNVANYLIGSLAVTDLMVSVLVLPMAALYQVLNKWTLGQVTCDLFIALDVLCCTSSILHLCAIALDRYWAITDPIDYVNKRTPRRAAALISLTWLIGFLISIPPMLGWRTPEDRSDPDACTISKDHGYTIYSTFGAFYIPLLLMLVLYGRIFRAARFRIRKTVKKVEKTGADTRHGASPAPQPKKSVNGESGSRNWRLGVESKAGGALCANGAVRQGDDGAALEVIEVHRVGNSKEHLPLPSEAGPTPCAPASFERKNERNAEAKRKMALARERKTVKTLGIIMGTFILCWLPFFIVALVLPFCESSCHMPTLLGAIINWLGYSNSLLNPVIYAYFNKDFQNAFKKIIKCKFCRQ

[7] = target: Histamine H4 receptor (Homo sapiens) (UniProt Q9H3N8); test: Inhibition of histamine H4 receptor at 10 uM; in short: as §2
[8] = AUC in Wistar rat at 10 mg/kg, iv; type: ADME, organism-based; parameters: dose 10 mg/kg, route intravenous; conditions: plasma; in short: as §1
[9] = tested on: Rattus norvegicus; test: Cognitive enhancing effect in Wistar rat assessed as increase in time send on novel object at 1 to 10 mg/kg, po after 60 mins by novel object recognition test; type: functional, organism-based
In short: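 Novel object recognition in rats with 24-h delay procedure; 1, 3 and 10 mg/kg given orally in water for injection (2 mL/kg) 60 min before test; time exploring novel versus familiar object compared by paired t test, n = 8–10/group.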

[10] = target: Sodium-dependent serotonin transporter (Homo sapiens) (UniProt P31645); test: Inhibition of SERT at 1 uM; in short: as §2
[11] = target: Sodium-dependent dopamine transporter (Homo sapiens) (UniProt Q01959); test: Inhibition of DAT at 1 uM; in short: as §2
[12] = target: Sodium-dependent dopamine transporter (Homo sapiens) (UniProt Q01959); test: Inhibition of DAT at 10 uM; in short: as §2
[13] = target: T1, 5-hydroxytryptamine receptor 6; test: Antagonist activity at human recombinant 5-HT6 receptor expressed in CHO cells assessed as inhibition of 5-HT-stimulated cAMP accumulation after 4 hrs by luciferase reporter gene assay; type: functional, cell-based
In short: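 Cell-based, non-radioactive reporter gene assay measuring antagonism of 5-HT-stimulated cAMP formation at human 5-HT6 receptor; IC50 and Kb values determined in duplicate.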

[14] = Half life in Wistar rat at 10 mg/kg, iv; type: ADME, organism-based; parameters: dose 10 mg/kg, route intravenous; conditions: in vivo; in short: as §1
[15] = Clearance in Wistar rat at 10 mg/kg, po; type: ADME, organism-based; parameters: dose 10 mg/kg, route oral; conditions: in vivo
In short: (§4)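 Fasted male Wistar rats, n=3, given 10 mg/kg orally in water for injection (10 mL/kg); plasma Cmax, half-life, Vd and clearance derived, with bioavailability from comparison against the 10 mg/kg iv arm.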

[16] = Half life in Wistar rat at 10 mg/kg, po; type: ADME, organism-based; parameters: dose 10 mg/kg, route oral; conditions: in vivo; in short: as §4
[17] = Clearance in Wistar rat at 10 mg/kg, iv; type: ADME, organism-based; parameters: dose 10 mg/kg, route intravenous; conditions: in vivo; in short: as §1
[18] = Oral bioavailability in Wistar rat at 10 mg/kg; type: ADME, organism-based; conditions: in vivo; in short: as §4
[19] = target: D(2) dopamine receptor (Homo sapiens) (UniProt P14416); test: Inhibition of dopamine D2 receptor at 1 uM; in short: as §2
[20] = Drug metabolism in human liver microsomes; type: ADME, Microsome; conditions: read-out: Drug metabolism
[21] = Cmax in Wistar rat at 10 mg/kg, iv; type: ADME, organism-based; parameters: dose 10 mg/kg, route intravenous; conditions: in vivo; in short: as §1
[22] = target: Histamine H3 receptor (Homo sapiens) (UniProt Q9Y5N1); test: Inhibition of histamine H3 receptor at 10 uM; in short: as §2
[23] = Ratio of drug level in brain to plasma in Wistar rat at 10 mg/kg, po; type: ADME, organism-based; parameters: dose 10 mg/kg, route oral; conditions: read-out: BPR
[24] = Drug metabolism in rat liver microsomes; type: ADME, Microsome; conditions: read-out: Drug metabolism
[25] = target: D(2) dopamine receptor (Homo sapiens) (UniProt P14416); test: Inhibition of dopamine D2 receptor at 10 uM; in short: as §2
[26] = target: CYP3A4 (Homo sapiens, UniProt P08684); test: Inhibition of human CYP3A4 at 3 uM; type: ADME; in short: as §3
[27] = target: Histamine H4 receptor (Homo sapiens) (UniProt Q9H3N8); test: Inhibition of histamine H4 receptor at 1 uM; in short: as §2
[28] = target: T2, 5-hydroxytryptamine receptor 1A (Homo sapiens); test: Inhibition of 5-HT1A receptor at 1 uM; in short: as §2
[29] = target: CYP2C19 (Homo sapiens, UniProt P33261); test: Inhibition of human CYP2C19 at 3 uM; type: ADME; in short: as §3
[30] = tested on: Rattus norvegicus; test: Volume of distribution in Wistar rat at 10 mg/kg, po; type: ADME, organism-based; parameters: dose 10 mg/kg, route oral; conditions: in vivo; in short: as §4
[31] = target: Sodium-dependent serotonin transporter (Homo sapiens) (UniProt P31645); test: Inhibition of SERT at 10 uM; in short: as §2
[32] = target: T3, Alpha-1B adrenergic receptor (Homo sapiens) (UniProt P35368); test: Inhibition of alpha1B adrenergic receptor at 1 uM; in short: as §2
T3 sequence (whole entry): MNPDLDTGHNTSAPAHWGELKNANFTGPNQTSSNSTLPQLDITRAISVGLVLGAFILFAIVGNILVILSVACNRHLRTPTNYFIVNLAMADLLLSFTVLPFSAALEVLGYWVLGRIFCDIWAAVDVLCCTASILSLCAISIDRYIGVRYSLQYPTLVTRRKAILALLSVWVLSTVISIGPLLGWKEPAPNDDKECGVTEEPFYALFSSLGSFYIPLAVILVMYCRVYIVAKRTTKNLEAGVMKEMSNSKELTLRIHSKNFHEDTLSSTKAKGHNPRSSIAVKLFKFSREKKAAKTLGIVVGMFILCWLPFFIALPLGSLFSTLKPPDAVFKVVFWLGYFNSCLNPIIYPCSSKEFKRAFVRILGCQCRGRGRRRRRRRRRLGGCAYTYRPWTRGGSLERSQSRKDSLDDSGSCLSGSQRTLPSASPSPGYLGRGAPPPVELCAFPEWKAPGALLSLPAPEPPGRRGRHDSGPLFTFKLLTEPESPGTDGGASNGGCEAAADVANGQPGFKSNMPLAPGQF

[33] = AUC in Wistar rat at 10 mg/kg, po; type: ADME, organism-based; parameters: dose 10 mg/kg, route oral; conditions: plasma
In short: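 Fasted male Wistar rats (n = 3) received a single oral dose of 10 mg/kg in water for injection. AUC is given in ng.hr/mL as part of a pharmacokinetic profile that also includes Cmax, t1/2, Vd and clearance, and uses an i.v. 10 mg/kg arm to derive oral bioavailability.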

[34] = target: T3, Alpha-1B adrenergic receptor (Homo sapiens); test: Inhibition of alpha1B adrenergic receptor at 10 uM; in short: as §2
[35] = target: Histamine H3 receptor (Homo sapiens) (UniProt Q9Y5N1); test: Inhibition of histamine H3 receptor at 1 uM; in short: as §2
[36] = Cmax in Wistar rat at 10 mg/kg, po; type: ADME, organism-based; parameters: dose 10 mg/kg, route oral; conditions: in vivo; in short: as §4

T1 sequence (P50406 whole entry): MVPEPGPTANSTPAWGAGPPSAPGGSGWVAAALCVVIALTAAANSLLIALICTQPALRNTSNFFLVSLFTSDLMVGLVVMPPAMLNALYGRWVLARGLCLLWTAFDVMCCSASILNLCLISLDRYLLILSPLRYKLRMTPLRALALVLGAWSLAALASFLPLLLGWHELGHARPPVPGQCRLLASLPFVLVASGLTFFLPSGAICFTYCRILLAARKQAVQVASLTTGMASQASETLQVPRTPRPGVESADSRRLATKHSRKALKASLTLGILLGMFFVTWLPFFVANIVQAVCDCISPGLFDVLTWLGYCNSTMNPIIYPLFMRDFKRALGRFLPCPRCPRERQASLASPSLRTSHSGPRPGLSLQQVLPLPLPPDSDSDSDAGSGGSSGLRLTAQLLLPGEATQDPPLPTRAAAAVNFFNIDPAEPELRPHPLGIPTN
Chain of 5-hydroxytryptamine receptor 2A (Homo sapiens) (P28223 whole entry): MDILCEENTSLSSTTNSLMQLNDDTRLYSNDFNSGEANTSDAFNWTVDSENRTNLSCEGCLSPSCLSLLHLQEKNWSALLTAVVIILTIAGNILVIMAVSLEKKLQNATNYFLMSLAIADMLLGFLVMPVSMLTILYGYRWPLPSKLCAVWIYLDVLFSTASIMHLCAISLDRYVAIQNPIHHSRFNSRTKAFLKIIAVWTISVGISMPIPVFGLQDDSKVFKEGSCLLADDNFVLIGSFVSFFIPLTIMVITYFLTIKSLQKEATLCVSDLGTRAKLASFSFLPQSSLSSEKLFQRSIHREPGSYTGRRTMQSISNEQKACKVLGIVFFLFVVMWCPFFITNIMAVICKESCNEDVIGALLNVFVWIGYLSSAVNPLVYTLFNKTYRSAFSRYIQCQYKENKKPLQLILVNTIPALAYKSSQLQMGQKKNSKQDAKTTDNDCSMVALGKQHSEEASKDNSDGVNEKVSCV
Chain of Sodium-dependent serotonin transporter (Homo sapiens) (P31645 whole entry, looked up): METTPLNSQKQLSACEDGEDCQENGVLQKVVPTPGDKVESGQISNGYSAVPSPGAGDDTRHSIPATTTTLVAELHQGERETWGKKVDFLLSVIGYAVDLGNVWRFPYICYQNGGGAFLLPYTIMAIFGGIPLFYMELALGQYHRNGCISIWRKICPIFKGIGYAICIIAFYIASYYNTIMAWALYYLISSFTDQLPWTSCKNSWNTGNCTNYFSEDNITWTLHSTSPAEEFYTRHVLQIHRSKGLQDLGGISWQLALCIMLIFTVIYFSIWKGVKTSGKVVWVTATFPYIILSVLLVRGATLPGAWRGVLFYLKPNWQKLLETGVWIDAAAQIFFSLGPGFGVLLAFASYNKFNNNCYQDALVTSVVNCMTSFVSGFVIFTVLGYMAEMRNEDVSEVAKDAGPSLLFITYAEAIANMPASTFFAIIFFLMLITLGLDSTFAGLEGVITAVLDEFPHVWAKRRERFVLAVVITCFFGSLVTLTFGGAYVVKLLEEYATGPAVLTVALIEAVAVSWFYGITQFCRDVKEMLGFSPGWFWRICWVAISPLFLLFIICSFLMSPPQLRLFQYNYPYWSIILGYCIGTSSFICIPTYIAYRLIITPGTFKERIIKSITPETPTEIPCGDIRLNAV
Chain of Sodium-dependent dopamine transporter (Homo sapiens) (Q01959 whole entry): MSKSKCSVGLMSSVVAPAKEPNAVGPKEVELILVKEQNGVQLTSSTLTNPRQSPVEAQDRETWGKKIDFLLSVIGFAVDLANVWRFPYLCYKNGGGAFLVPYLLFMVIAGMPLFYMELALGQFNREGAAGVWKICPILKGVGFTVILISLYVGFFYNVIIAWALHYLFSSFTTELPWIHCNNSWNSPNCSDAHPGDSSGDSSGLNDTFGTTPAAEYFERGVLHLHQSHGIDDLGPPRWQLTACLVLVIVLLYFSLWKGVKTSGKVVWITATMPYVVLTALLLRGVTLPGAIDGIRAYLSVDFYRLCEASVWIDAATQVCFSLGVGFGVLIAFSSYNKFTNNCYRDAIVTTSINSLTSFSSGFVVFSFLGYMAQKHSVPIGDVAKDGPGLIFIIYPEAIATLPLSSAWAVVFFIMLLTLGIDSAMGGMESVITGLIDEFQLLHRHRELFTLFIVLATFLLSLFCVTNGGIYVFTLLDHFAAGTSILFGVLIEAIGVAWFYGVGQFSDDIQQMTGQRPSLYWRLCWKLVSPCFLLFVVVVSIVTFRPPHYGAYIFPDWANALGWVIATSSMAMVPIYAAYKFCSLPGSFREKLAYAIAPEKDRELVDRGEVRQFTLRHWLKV
Chain of Histamine H3 receptor (Homo sapiens) (Q9Y5N1 whole entry): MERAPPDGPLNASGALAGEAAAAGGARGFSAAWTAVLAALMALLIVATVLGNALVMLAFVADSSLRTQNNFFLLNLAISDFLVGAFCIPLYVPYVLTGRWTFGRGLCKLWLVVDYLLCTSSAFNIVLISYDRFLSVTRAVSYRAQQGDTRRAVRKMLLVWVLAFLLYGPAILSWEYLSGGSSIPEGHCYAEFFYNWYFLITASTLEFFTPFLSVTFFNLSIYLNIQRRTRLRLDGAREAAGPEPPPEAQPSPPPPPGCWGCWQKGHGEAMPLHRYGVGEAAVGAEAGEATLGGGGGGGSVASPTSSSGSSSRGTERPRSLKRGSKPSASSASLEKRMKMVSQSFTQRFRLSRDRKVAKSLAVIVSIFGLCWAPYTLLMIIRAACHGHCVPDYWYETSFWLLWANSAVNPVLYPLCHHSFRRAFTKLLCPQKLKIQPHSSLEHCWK
Chain of D(2) dopamine receptor (Homo sapiens) (P14416 whole entry): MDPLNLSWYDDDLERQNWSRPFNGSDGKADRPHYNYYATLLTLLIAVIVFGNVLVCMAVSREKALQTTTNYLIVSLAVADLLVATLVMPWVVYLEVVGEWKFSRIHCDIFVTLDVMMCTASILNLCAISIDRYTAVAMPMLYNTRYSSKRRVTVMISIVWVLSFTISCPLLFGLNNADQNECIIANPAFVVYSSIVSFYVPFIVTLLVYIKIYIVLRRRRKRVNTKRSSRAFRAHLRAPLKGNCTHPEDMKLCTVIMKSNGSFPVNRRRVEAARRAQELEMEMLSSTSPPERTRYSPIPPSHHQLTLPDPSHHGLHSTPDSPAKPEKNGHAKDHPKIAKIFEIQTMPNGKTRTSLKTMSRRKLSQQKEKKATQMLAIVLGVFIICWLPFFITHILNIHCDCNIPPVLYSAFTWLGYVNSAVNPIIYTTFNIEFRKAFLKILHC
Chain of CYP3A4 (P08684 whole entry): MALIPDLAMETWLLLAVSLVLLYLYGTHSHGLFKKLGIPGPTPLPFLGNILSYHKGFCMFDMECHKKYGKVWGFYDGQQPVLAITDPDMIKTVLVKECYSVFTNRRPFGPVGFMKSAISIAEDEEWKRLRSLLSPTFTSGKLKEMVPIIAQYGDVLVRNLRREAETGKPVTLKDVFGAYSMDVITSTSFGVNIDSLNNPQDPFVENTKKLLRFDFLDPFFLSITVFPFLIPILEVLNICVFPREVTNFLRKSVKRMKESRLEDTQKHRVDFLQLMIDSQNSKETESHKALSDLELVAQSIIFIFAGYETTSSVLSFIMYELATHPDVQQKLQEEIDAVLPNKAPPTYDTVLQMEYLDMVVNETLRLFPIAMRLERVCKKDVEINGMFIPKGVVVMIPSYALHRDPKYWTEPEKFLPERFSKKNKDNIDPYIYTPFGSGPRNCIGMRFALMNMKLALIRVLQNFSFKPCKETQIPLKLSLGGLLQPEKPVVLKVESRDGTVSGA
Chain of CYP2C19 (P33261 whole entry): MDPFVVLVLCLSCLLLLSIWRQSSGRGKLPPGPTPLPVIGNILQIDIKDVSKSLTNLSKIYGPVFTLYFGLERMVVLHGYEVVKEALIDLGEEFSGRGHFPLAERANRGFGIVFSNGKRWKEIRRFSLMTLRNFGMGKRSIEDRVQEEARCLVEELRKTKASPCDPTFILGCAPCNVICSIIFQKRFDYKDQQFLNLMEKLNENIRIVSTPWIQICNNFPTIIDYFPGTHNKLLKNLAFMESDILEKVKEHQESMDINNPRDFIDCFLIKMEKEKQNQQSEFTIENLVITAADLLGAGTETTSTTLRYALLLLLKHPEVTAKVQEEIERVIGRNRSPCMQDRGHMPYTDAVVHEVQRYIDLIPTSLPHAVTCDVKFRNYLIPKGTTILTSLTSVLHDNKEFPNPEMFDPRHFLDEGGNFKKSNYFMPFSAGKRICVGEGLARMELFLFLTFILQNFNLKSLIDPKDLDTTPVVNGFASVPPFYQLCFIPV
Chain of CYP2D6 (P10635 whole entry, canonical isoform): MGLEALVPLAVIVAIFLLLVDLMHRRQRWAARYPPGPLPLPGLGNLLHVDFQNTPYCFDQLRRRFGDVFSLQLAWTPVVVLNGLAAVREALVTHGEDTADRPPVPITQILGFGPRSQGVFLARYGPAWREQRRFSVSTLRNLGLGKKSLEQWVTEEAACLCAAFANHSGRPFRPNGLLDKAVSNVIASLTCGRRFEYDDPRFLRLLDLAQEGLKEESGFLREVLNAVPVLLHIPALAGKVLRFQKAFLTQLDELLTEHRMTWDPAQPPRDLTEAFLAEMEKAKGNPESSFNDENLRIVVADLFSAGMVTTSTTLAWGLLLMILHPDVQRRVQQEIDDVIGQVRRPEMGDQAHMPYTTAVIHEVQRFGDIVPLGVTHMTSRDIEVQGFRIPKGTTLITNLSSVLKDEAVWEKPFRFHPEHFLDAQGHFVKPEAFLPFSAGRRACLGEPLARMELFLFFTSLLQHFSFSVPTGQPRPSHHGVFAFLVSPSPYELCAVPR

Ki [1]: 58 nM
Structure (SMILES): NC1CCc2[nH]c3ccc(S(=O)(=O)c4ccccc4)cc3c2C1 (configuration not stated)

Vd [2]: 24.3 L/kg | inhibition [3]: 8.15% | inhibition at 3 µM [4]: 50% | inhibition [5]: 46.7% | inhibition [6]: 43.1% | inhibition [7]: 13.9% | AUC [8]: 2120 ng·h/mL | inhibition [10]: 2.52% | inhibition [11]: 1.48% | inhibition [12]: 6.23% | IC50 [13]: 457 nM | Kb [13]: 4.7 nM | half-life [14]: 3.86 h | CL/F [15]: 331 mL/min/kg | half-life [16]: 7.67 h | clearance [17]: 73.8 mL/min/kg | bioavailability [18]: 26% | inhibition [19]: 11% | metabolised [20]: 49% | Cmax [21]: 928 ng/mL | inhibition [22]: 32.7% | Kp [23]: 7.6 | metabolised [24]: 74% | inhibition [25]: 51.3% | inhibition at 3 µM [26]: 10% | inhibition [27]: 0% | inhibition [28]: 28.3% | inhibition at 3 µM [29]: 50% | Vd [30]: 21.95 L/kg | inhibition [31]: 3.35% | inhibition [32]: 5.21% | AUC [33]: 544 ng·h/mL | inhibition [34]: 5.26% | inhibition [35]: 22.8% | Cmax [36]: 90 ng/mL
Structure (SMILES): COc1ccc2c(c1)c1c(n2S(=O)(=O)c2ccccc2)CCC(N(C)C)C1 (racemic)
Activity [9]: Active
